Data from ChEMBL document CHEMBL4673181, “An investigation of the antileishmanial properties of semi-synthetic saponins” (RSC Med Chem, 2020).

Experiments:
[1] = tested on: Leishmania mexicana; test: Antileishmanial activity against axenic amastigote stage of Leishmania mexicana (MNYC/BZ/62/M379) assessed as inhibition of parasite proliferation at 50 uM incubated for 24 hrs by alamar blue dye based fluorescence analysis; assay type: functional
How it was run: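 Primary single-point screen at 50 μM, in duplicate. Axenic L. mexicana amastigotes at 4x10⁵ mL⁻¹ incubated with compound 24 h at 33 °C in sealed plates, then alamarBlue for a further 24 h at the same temperature. Viability read by fluorescence at 560/600 nm against amphotericin B (50 μM) and DMSO controls.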

[2] = tested on: Leishmania mexicana; test: Antileishmanial activity against axenic amastigote stage of Leishmania mexicana (MNYC/BZ/62/M379) assessed as induction of parasite killing incubated for 24 hrs by alamar blue dye based fluorescence analysis; assay type: functional; details: read-out: ED50 (the source's name)
How it was run: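 L. mexicana axenic amastigotes (from promastigotes by pH/temperature shift; Schneider's with 20% HIFBS) at 4x10⁵ mL⁻¹, exposed to three-fold dilutions from 50 μM to 0.21 μM for 24 h at 33 °C in sealed plates. alamarBlue then added for another 24 h, fluorescence read at 560/600 nm. Amphotericin B (50 μM) positive, DMSO negative control. Duplicates on four occasions, EC₅₀ fitted.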

| Compound | inhibition at 50 µM [1] | EC50 [2] |
| --- | --- | --- |
| C[C@@H]1O[C@@H](C[C@@H]2OC[C@@]3(C)[C@@H]4CC[C@]5(C)[C@H](CC=C6[C@@H]7CC(C)(C)CC[C@]7(C(=O)O)CC[C@]65C)[C@@]4(C)CC[C@@H]3O2)[C@@H](O)[C@H](O)[C@@H]1O | ≥ 95% | 19.4 µM |
| CC1(C)CC[C@]2(NC(=O)N3CCCC3)CC[C@]3(C)C(=CC[C@@H]4[C@@]5(C)CC[C@H](O)[C@@](C)(CO)[C@@H]5CC[C@]43C)[C@@H]2C1 | ≥ 95% | 15.3 µM |
| CC1(C)CC[C@]2(C(=O)O)CC[C@]3(C)C(=CC[C@@H]4[C@@]5(C)CC[C@@H]6O[C@H]([C@H](O)[C@@H](O)[C@@H](O)CO)OC[C@@]6(C)[C@@H]5CC[C@]43C)[C@@H]2C1 | ≥ 95% | 14.6 µM |
| CC(=O)N1CCN(C(=O)N[C@]23CCC(C)(C)C[C@H]2C2=CC[C@@H]4[C@@]5(C)CC[C@@H]6OC(C)(C)OC[C@@]6(C)[C@@H]5CC[C@@]4(C)[C@]2(C)CC3)CC1 | ≥ 95% | 26.4 µM |
| C[C@H]1O[C@H](C[C@@H]2OC[C@@]3(C)[C@@H]4CC[C@]5(C)[C@H](CC=C6[C@@H]7CC(C)(C)CC[C@]7(C(=O)O)CC[C@]65C)[C@@]4(C)CC[C@@H]3O2)[C@H](O)[C@@H](O)[C@@H]1O | ≥ 95% | > 50 µM |
| CC1(C)CC[C@]2(C(=O)OCC(=O)c3ccccc3)CC[C@]3(C)C(=CC[C@@H]4[C@@]5(C)CC[C@H](O)[C@@](C)(CO)[C@@H]5CC[C@]43C)[C@@H]2C1 | ≥ 95% | 45.9 µM |
| CN(C)CCCNC(=O)N[C@]12CCC(C)(C)C[C@H]1C1=CC[C@@H]3[C@@]4(C)CC[C@@H]5OC(C)(C)OC[C@@]5(C)[C@@H]4CC[C@@]3(C)[C@]1(C)CC2 | ≥ 95% | 17.5 µM |
| C[C@@H]1O[C@@H](O[C@H]2[C@H](O[C@H]3CC[C@@]4(C)[C@@H](CC[C@]5(C)[C@@H]4CC=C4[C@@H]6CC(C)(C)CC[C@]6(C(=O)O)CC[C@]45C)[C@]3(C)CO)OC[C@H](O)[C@@H]2O)[C@H](O)[C@H](O)[C@H]1O [ALPHA-HEDERIN] | ≥ 95% | 19.6 µM |
| CC1(C)CC[C@]2(C(=O)OCc3ccccc3[N+](=O)[O-])CC[C@]3(C)C(=CC[C@@H]4[C@@]5(C)CC[C@H](O)[C@@](C)(CO)[C@@H]5CC[C@]43C)[C@@H]2C1 | ≥ 95% | > 50 µM |
| CCCOC(=O)[C@]12CCC(C)(C)C[C@H]1C1=CC[C@@H]3[C@@]4(C)CC[C@H](O)[C@@](C)(CO)[C@@H]4CC[C@@]3(C)[C@]1(C)CC2 | ≥ 95% | 43.6 µM |
| CC1(C)CC[C@]2(CO)CC[C@]3(C)C(=CC[C@@H]4[C@@]5(C)CC[C@@H]6O[C@H]([C@H](O)[C@@H](O)[C@H](O)CO)OC[C@@]6(C)[C@@H]5CC[C@]43C)[C@@H]2C1 | ≥ 95% | > 50 µM |
| CC1(C)CC[C@]2(NC(=O)N3CCC[C@H]3CO)CC[C@]3(C)C(=CC[C@@H]4[C@@]5(C)CC[C@@H]6OC(C)(C)OC[C@@]6(C)[C@@H]5CC[C@]43C)[C@@H]2C1 | ≥ 95% | 26.2 µM |
| CC1(C)CC[C@]2(C(=O)O)CC[C@]3(C)C(=CC[C@@H]4[C@@]5(C)CC[C@@H]6O[C@H](C[C@H]7O[C@H](CO)[C@H](O)[C@H](O)[C@H]7O)OC[C@@]6(C)[C@@H]5CC[C@]43C)[C@@H]2C1 | ≥ 95% | 21.7 µM |
| CC1(C)CC[C@]2(NC(=O)N[C@H]3C(O)O[C@H](CO)[C@@H](O)[C@@H]3O)CC[C@]3(C)C(=CC[C@@H]4[C@@]5(C)CC[C@@H]6OC(C)(C)OC[C@@]6(C)[C@@H]5CC[C@]43C)[C@@H]2C1 (some centres undefined) | ≥ 95% | > 50 µM |
| CC1(C)CC[C@]2(C(=O)O)CC[C@]3(C)C(=CC[C@@H]4[C@@]5(C)CC[C@H](O[C@@H]6OC[C@H](O)[C@H](O)[C@H]6O)[C@@](C)(CO)[C@@H]5CC[C@]43C)[C@@H]2C1 | ≥ 95% | > 50 µM |
| CC(=O)OC[C@@]1(C)[C@@H]2CC[C@]3(C)[C@H](CC=C4[C@@H]5CC(C)(C)CC[C@]5(NC(=O)N5CCN(C)CC5)CC[C@]43C)[C@@]2(C)CC[C@@H]1O[C@@H]1OC[C@H](OC(C)=O)[C@H](OC(C)=O)[C@H]1O[C@@H]1O[C@@H](C)[C@H](OC(C)=O)[C@@H](OC(C)=O)[C@H]1OC(C)=O | ≥ 95% | 19.9 µM |
| CC1(C)CC[C@]2(C(=O)OCN3C(=O)c4ccccc4C3=O)CC[C@]3(C)C(=CC[C@@H]4[C@@]5(C)CC[C@H](O)[C@@](C)(CO)[C@@H]5CC[C@]43C)[C@@H]2C1 | ≥ 95% | 17.8 µM |
| CN1CCN(C(=O)[C@@H]2CCCN2C(=O)N[C@]23CCC(C)(C)C[C@H]2C2=CC[C@@H]4[C@@]5(C)CC[C@@H]6OC(C)(C)OC[C@@]6(C)[C@@H]5CC[C@@]4(C)[C@]2(C)CC3)CC1 | ≥ 95% | 32.4 µM |

| Compound | inhibition at 50 µM [1] | EC50 [2] |
| --- | --- | --- |
| C#CCOC(=O)[C@]12CCC(C)(C)C[C@H]1C1=CC[C@@H]3[C@@]4(C)CC[C@H](O)[C@@](C)(CO)[C@@H]4CC[C@@]3(C)[C@]1(C)CC2 | ≥ 95% | 15.1 µM |
| CC1(C)CC[C@]2(NC(=O)N3CCCNCC3)CC[C@]3(C)C(=CC[C@@H]4[C@@]5(C)CC[C@@H]6OC(C)(C)OC[C@@]6(C)[C@@H]5CC[C@]43C)[C@@H]2C1 | ≥ 95% | > 50 µM |
| CC1(C)CC[C@]2(NC(=O)NCc3cccnc3)CC[C@]3(C)C(=CC[C@@H]4[C@@]5(C)CC[C@@H]6OC(C)(C)OC[C@@]6(C)[C@@H]5CC[C@]43C)[C@@H]2C1 | ≥ 95% | 17.5 µM |
| C[C@H](O)[C@H](O)[C@@H](O)[C@@H](O)[C@@H]1OC[C@@]2(C)[C@@H]3CC[C@]4(C)[C@H](CC=C5[C@@H]6CC(C)(C)CC[C@]6(CO)CC[C@]54C)[C@@]3(C)CC[C@@H]2O1 | ≥ 95% | 26.9 µM |
| CCOC(=O)[C@]12CCC(C)(C)C[C@H]1C1=CC[C@@H]3[C@@]4(C)CC[C@H](O)[C@@](C)(CO)[C@@H]4CC[C@@]3(C)[C@]1(C)CC2 | ≥ 95% | > 50 µM |
| CN(C[C@H](O)[C@@H](O)[C@H](O)[C@H](O)CO)C(=O)N[C@]12CCC(C)(C)C[C@H]1C1=CC[C@@H]3[C@@]4(C)CC[C@@H]5OC(C)(C)OC[C@@]5(C)[C@@H]4CC[C@@]3(C)[C@]1(C)CC2 | ≥ 95% | 19.9 µM |
| CC1(C)CC[C@]2(NC(=O)N3CCC[C@H]3CN3CCCC3)CC[C@]3(C)C(=CC[C@@H]4[C@@]5(C)CC[C@@H]6OC(C)(C)OC[C@@]6(C)[C@@H]5CC[C@]43C)[C@@H]2C1 | ≥ 95% | > 50 µM |
| CC1(C)CC[C@]2(C(=O)OCc3ccc([N+](=O)[O-])cc3)CC[C@]3(C)C(=CC[C@@H]4[C@@]5(C)CC[C@H](O)[C@@](C)(CO)[C@@H]5CC[C@]43C)[C@@H]2C1 | ≥ 95% | 36.2 µM |
| CC1(C)CC[C@]2(C(=O)OCc3ccccc3)CC[C@]3(C)C(=CC[C@@H]4[C@@]5(C)CC[C@H](O)[C@@](C)(CO)[C@@H]5CC[C@]43C)[C@@H]2C1 | ≥ 95% | > 50 µM |
| C=CCOC(=O)[C@]12CCC(C)(C)C[C@H]1C1=CC[C@@H]3[C@@]4(C)CC[C@H](O)[C@@](C)(CO)[C@@H]4CC[C@@]3(C)[C@]1(C)CC2 | ≥ 95% | 22.7 µM |
| CC1(C)CC[C@]2(NC(=O)NCCN3CCCC3)CC[C@]3(C)C(=CC[C@@H]4[C@@]5(C)CC[C@@H]6OC(C)(C)OC[C@@]6(C)[C@@H]5CC[C@]43C)[C@@H]2C1 | ≥ 95% | > 50 µM |
| CC1(C)CC[C@]2(CO)CC[C@]3(C)C(=CC[C@@H]4[C@@]5(C)CC[C@@H]6O[C@H]([C@H](O)[C@@H](O)[C@@H](O)CO)OC[C@@]6(C)[C@@H]5CC[C@]43C)[C@@H]2C1 | ≥ 95% | – |
| C[C@H](O)[C@H](O)[C@@H](O)[C@@H](O)[C@@H]1OC[C@@]2(C)[C@@H]3CC[C@]4(C)[C@H](CC=C5[C@@H]6CC(C)(C)CC[C@]6(C(=O)O)CC[C@]54C)[C@@]3(C)CC[C@@H]2O1 | ≥ 95% | 21.2 µM |
| CC1(C)CC[C@]2(NC(=O)O)CC[C@]3(C)C(=CC[C@@H]4[C@@]5(C)CC[C@@H]6O[C@H](C[C@H]7O[C@H](CO)[C@@H](O)[C@H](O)[C@@H]7O)OC[C@@]6(C)[C@@H]5CC[C@]43C)[C@@H]2C1 | ≥ 95% | > 50 µM |
| CC1(C)CC[C@]2(CO)CC[C@]3(C)C(=CC[C@@H]4[C@@]5(C)CC[C@@H]6O[C@H]([C@H](O)[C@@H](O)[C@H](O)[C@H](O)CO)OC[C@@]6(C)[C@@H]5CC[C@]43C)[C@@H]2C1 | ≥ 95% | > 50 µM |
| CC1(C)CC[C@]2(C(=O)O)CC[C@]3(C)C(=CC[C@@H]4[C@@]5(C)CC[C@H](O[C@@H]6O[C@H](CO)[C@@H](O)[C@H](O)[C@H]6O)[C@@](C)(CO)[C@@H]5CC[C@]43C)[C@@H]2C1 [Hederagenin-3-O-beta-D-glucopyranoside] | ≥ 95% | > 50 µM |
| CCOP(=O)(OCC)OC[C@@]1(C)[C@@H]2CC[C@]3(C)[C@H](CC=C4[C@@H]5CC(C)(C)CC[C@]5(NC(=O)N5CCOCC5)CC[C@]43C)[C@@]2(C)CC[C@@H]1O | ≥ 95% | 19.3 µM |
